From PubChem BioAssay
Lung fibro prol: blocks proliferation of human lung fibroblasts; LL 47 human lung fibroblast viability, ATP luminescence; stronger effect = lower value; viability, % at 10 µM; 85,000 tested, 1.1% active; AID 719;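 active means viability at or below 50% in the single dose screen; inactive means viability above 50%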;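 further: compound exposure lasted 72 h before the ATP readout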
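Signal: luminescent ATP detection, CellTiter-Glo; assay system: LL 47 human lung fibroblasts; input: 1,150 cells/well; incubation: overnight cell rest, 72 h compound treatment at 37 °C; measure: % viability versus median cells-only luminescence; medium: IMEM growth medium with 15% fetal bovine serum; dosing: compound addition at 0.1% DMSO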
bCat KO growth: beta-catenin-lacking colon tumor cell growth suppression | HCT116 beta-catenin knockout viability, CellTiter-Glo, 60 h; stronger effect = lower value | viability, % at 10 µM | 140,000 tested, 1.5% active | AID 818;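 active means viability at or under a set limit, the compound median less 4 SD, cut at about 6% in these data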
H69AR inhibit: blocks growth of human H69AR lung tumor cells; H69AR lung tumor viability, ATP luminescence, 72 h; stronger effect = lower value; viability, % at 10 µM; 85,000 tested, 6% active; AID 598;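 active means viability at or below 40%; inactive means viability above 40%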;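 further: multidrug resistant small cell line overexpressing MRP-1 efflux transporter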
HCT116 PTEN-null: PTEN-deleted cell growth suppression; 140,000 tested, 1.2% active; HCT116 PTEN-null viability, CellTiter-Glo, 60 h; stronger effect = lower value; viability, % at 10 µM;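 active means viability at or below a set limit, 4 SD under the median of all tested compounds, cut at about 3.7% in these data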;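 further: PTEN knockout HCT116 line with beta catenin targeted HCT116 as companion control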
HUVEC inhibit: inhibitors of human endothelial cell proliferation; HUVEC proliferation, CellTiter-Glo luminescence, 72 h; stronger effect = lower value; viability, % at 10 µM (by protocol); 86,000 tested, 1.1% active;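 active means viability at or below 30%; inactive means viability above 30%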
Numbers stand for hits; 0 = inactive; - = no result given. The sample as a whole holds a higher share of hits than the screen did.

SMILES	Lung fibro prol	bCat KO growth	H69AR inhibit	HCT116 PTEN-null	HUVEC inhibit
CCOc1ccc(-c2cc(C(=O)N3CCN(c4ccccn4)CC3)c3ccccc3n2)cc1	0	0	18	0	0
COc1ccc2cc(CN(Cc3ccco3)Cc3nnnn3C3CCCCC3)c(=O)[nH]c2c1	0	0	0	0	0
COc1ccc(OC)c(Nc2nc3nonc3nc2N2CCCC(C)C2)c1 (stereo not drawn)	-	0	-	0	-
O=C(Nc1ccc2nc(-c3ccc(Br)o3)[nH]c2c1)c1cccs1	0	0	38	0	0
Cc1ccc(C(=O)NN(CCC(=O)NC(C)(C)C)C2=NS(=O)(=O)c3ccccc32)cc1	-	0	-	0	-
Cc1ccc(OCc2nnc(SCC(=O)Nc3cccc4ccccc34)n2-c2ccccc2)cc1	4.2	0	18.3	0	0
COc1c(Cl)cc(-c2noc(C)c2C(=O)NC(C)C)cc1Cl	0	0	0	0	0
COc1cc(/C=N/N(C)c2ccccc2)cc(Cl)c1O	0	0	16	0	0
Cn1c(N2CCCCC2)nc2c1c(=O)n(Cc1cccc(Br)c1)c(=O)n2C	0	0	34	0	0
N#C/C(=C\c1ccc(Sc2ccc(Cl)cc2)o1)c1nc2ccccc2[nH]1	-	0	-	0	-
Cc1c(C(=O)Nc2ccc(Cl)cn2)oc2ccccc12	0	0	0	0	0
CSc1nc(NC(C)=O)nc(C)c1Br	0	0	0	0	0
COc1ccc(OCc2nc(N)nc(Nc3ccccc3OC)n2)cc1	0	0	2.2	0	0
CC(C)CNC(=O)CN(C1CCCCC1)S(=O)(=O)c1ccccc1	0	0	0	0	0
CCCCC(CC)CNC(=O)C1CC=CCC1C(=O)O (stereo not drawn)	-	0	-	0	-
Cc1ccnc(Sc2ccc([N+](=O)[O-])cc2[N+](=O)[O-])n1	-	5.2	-	0	-
CC1Cc2ccccc2N1C(=O)CO/N=C/c1ccc(OC(F)F)cc1 (stereo not drawn)	-	0	-	0	-
OC(CNCCC1C=Nc2ccccc21)Cn1c2ccc(Cl)cc2c2cc(Cl)ccc21 (stereo not drawn)	-	1.2	-	1.5	-
CN1C/C(=C\c2ccc(N3CCOCC3)cc2)C(=O)/C(=C/c2ccc(N3CCOCC3)cc2)C1	-	2.9	-	2.2	-
CON1C(=O)C(=O)N(OC)C(C)(C)C1(C)C	-	0	-	0	-
Cc1ccc(NCc2nnc(SCC(=O)N3c4ccccc4Sc4ccccc43)o2)c(C)c1	-	0	-	0	-
COc1cccc2sc(N3CCN(c4nc5ccccc5s4)CC3)nc12	0	1.8	3.2	2.4	26
CCCSc1nc(SCC(=O)NCc2ccccc2)c2c3c(sc2n1)COC(C)(CC)C3 (stereo not drawn)	0	0	37	0	0
Cc1cc(C)n(-c2nc(NCCO)c3c4c(sc3n2)CCCC4)n1	0	0	11	0	0
C=CCn1c(SCC(=O)Nc2cc(C)on2)nc2sc3c(c2c1=O)CCCC3	-	0	-	0	-
SMILES	Lung fibro prol	bCat KO growth	H69AR inhibit	HCT116 PTEN-null	HUVEC inhibit
COc1cc(/C=N/NC(=O)c2cccnc2)ccc1OS(=O)(=O)c1cc(C)ccc1C	-	0	-	0	-
OCCNCc1cc(Br)ccc1OCc1ccc(Cl)cc1Cl	-	4.7	-	0	-
Cc1ccc2oc(=O)c3cc(C(=O)N4CCN(c5ncccn5)CC4)sc3c2c1	0	-	0	-	0
CN(C)S(=O)(=O)c1ccc(-c2csnn2)s1	0	0	0	0	0
COc1ccc(C(=O)Nc2cc(C)on2)cc1	0	0	0	0	0
Cc1nc(NC2=NCN(CCc3ccccc3)CN2)nc2c(C)cccc12	32	-	5.5	-	1.7
COc1cc(C(=O)NCC(=O)N/N=C(/C)c2cccs2)cc(OC)c1OC	-	0	-	0	-
Brc1ccccc1OCCCn1cnc2ccccc21	0	0	0	-	16
Cc1ccc(-c2nnc(-c3ccc(NC(=O)c4ccco4)cc3)o2)cc1	0	0	36.6	0	0
CSCCOC(=O)c1[nH]c2c(c1C)C(=O)CC(c1ccco1)C2 (stereo not drawn)	0	0	36.6	0	0
C=CCn1c(SCC(=O)Nc2nc(C)cs2)nnc1C(NC(=O)c1ccccc1)C(C)C (stereo not drawn)	0	0	13.9	0	0
O=C(NC1CCCC1)c1cnn2c(C(F)(F)F)cc(-c3ccc4c(c3)OCO4)nc12	0	0	17	0	28
CN(C)c1nc(-c2ccccc2)c2cnn(Cc3ccccc3)c2n1	0	0	19.4	0	0
COc1cccc(C2CC(=O)Nc3cc4c(cc32)OCCO4)c1OC(C)C (stereo not drawn)	0	0	27	0	0
CCN1CCN(Cc2ccc(OCc3ccccc3)cc2)CC1	0	1.0	0	1.2	0
O=C(O)/C=C/C(=O)NNC(=O)c1cccc(Br)c1	-	0	-	0	-
Cn1c(N)c(S(=O)(=O)c2ccc(Br)cc2)c2nc3ccccc3nc21	0	0	13	0	0
CCOC(=O)Cn1c(=NC(=O)c2ccc([N+](=O)[O-])s2)sc2ccccc21	-	0	-	0	-
N#CC1=C(N)Oc2cc(N)ccc2C1C1CCCCC1 (stereo not drawn)	0	0	24	0	0
Cc1ccc(-n2c(SCC(=O)Nc3cc(C)on3)nc3c([nH]c4ccccc43)c2=O)cc1	0	0	17	0	0
COc1ccc(OC)c(-c2cc(C3CCN(c4cc(Cl)nc(N)n4)CC3)[nH]n2)c1	-	1.7	-	2.5	-
CCN(CC)CCn1c2ccccc2c2cnc(N)c(C#N)c21	22.3	4.3	28.8	0	0
CCOC(=O)C1CCCN(C(=O)Cn2sc3nc(C)cc(C)c3c2=O)C1 (stereo not drawn)	0	0	1.1	1.7	0
CN(C)S(=O)(=O)c1ccc(C(=O)Nc2nnc(-c3ccc4c(c3)CCCC4)o2)cc1	0	0	28	0	0
OC(CNCc1ccco1)Cn1c2ccc(Br)cc2c2cc(Br)ccc21 (stereo not drawn)	-	2.1	-	1.7	-
SMILES	Lung fibro prol	bCat KO growth	H69AR inhibit	HCT116 PTEN-null	HUVEC inhibit
CCNc1nc(NCC)nc(-n2nc(C)cc2C)n1	0	0	4.7	0	0
Clc1ccc(C(c2nnnn2C2CCCCC2)N(Cc2cccnc2)Cc2ccco2)cc1 (stereo not drawn)	0	0	36	0	0
CCCCOc1ccc(C(=O)N2CCC(C)CC2)cc1	0	0	0	0	0
CCC(C)NC(=O)COC(=O)c1oc2ccccc2c1CSc1ccc(Cl)cc1 (stereo not drawn)	-	0	-	0	-
CNc1nc(OCC(F)(F)F)nc(N2CCN(C34CC5CC(CC(C5)C3)C4)CC2)n1	0	-	0	-	0
Cc1ccc(S(=O)(=O)c2c(N)n(CCC(C)C)c3nc4ccccc4nc23)cc1	0	0	0	2.6	0
CCOC(=O)c1cnc2c(C)c(C)ccc2c1Nc1ccc(S(=O)(=O)Nc2ncccn2)cc1	-	0	-	0	-
CN(c1ccccc1)c1nc(-n2ccnc2)nc(-n2ccnc2)n1	0	0	31.7	0	0
COC(=O)/C(=N/Nc1ccccc1C)Sc1nnc(C(O)c2ccccc2)n1-c1ccccc1 (stereo not drawn)	-	0	-	0	-
CC(=O)Nc1ccc(S(=O)(=O)NCc2ccc(C(=O)NC(C)c3ccccc3)cc2)cc1 (stereo not drawn)	0	0	0	0	0
